Source: ChEMBL document CHEMBL4706532, “New Seco-DSP derivatives as potent chemosensitizers” (Eur J Med Chem, 2020)
Active and inactive are the calls of the source. The rule behind the calls is not given here.

How the values were obtained:
Homo sapiens = species: Homo sapiens; experiment: Stimulation of human membrane P-gp ATPase activity at 0.5 mM using MgATP as substrate preincubated with enzyme for 5 mins followed by substrate addition and measured after 120 mins by ADP-Glo luminescence assay relative to control; assay type: cell membranes; details: time 125.0 min
In short: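 Reactions were started with 10 μL of 25 mM MgATP and run 120 min at 37 °C. ATP detection reagent was then added, and luminescence was read after about 20 min at room temperature (P-gp-Glo). Results are mean ± SD of three independent experiments.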

[1] = Reversal of multidrug resistance activity in P-gp overexpressing human A2780T cells assessed as potentiation of PTX-induced cytotoxicity by measuring reversal ratio at 200 nM incubated for 48 hrs in presence of paclitaxel by MTT assay
A2780/Taxol [2] = experiment: Cytotoxicity against human A2780T cells assessed as reduction in cell viability at 10 uM incubated for 48 hrs by MTT assay; assay type: cell-based
In short: (§1)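 Cells plated at 3~5 × 10^3 per well and allowed 24 h before exposure to compound or DMSO (negative control) for 48 h. A2780/T and KB-VIN were grown in DMEM/F12 with 10% FBS, and HUVEC, HOSEC and T29 in RPMI-1640 with 10% FBS, all at 37 °C under 5% CO₂. MTT was added for 4 h, formazan dissolved in DMSO and absorbance read at 490 nm. Inhibition was calculated relative to DMSO and blank.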

[3] = Reversal of multidrug resistance activity in P-gp overexpressing human A2780T cells assessed as potentiation of PTX-induced cytotoxicity by measuring reversal ratio at 1 uM incubated for 48 hrs in presence of paclitaxel by MTT assay; assay type: functional, A2780/Taxol
In short: (§2)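 Resistant cells were plated at 3~5 × 10^3 per well, given 24 h, then co-treated with test compound plus a range of anticancer drug concentrations (PTX for A2780/T, VCR for KB-VIN, cisplatin for A2780/CDDP) or DMSO for 48 h. Read-out was by MTT, 4 h at 37 °C, with absorbance at 490 nm. Reversal ratio = IC50 (drug alone) / IC50 (drug with compound).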

[4] = Cytotoxicity against human T29 cells assessed as reduction in cell viability at 10 uM incubated for 48 hrs by MTT assay; assay type: cell-based; details: t29, 48 h; in short: as §1
A2780T [5] = experiment: Inhibition of P-gp mediated multidrug resistance activity in human A2780T cells assessed as increase in intracellular DOX accumulation at 10 uM incubated for 4 hrs in presence of doxorubicin by flow cytometry; assay type: cell-based
In short: (§3)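 A2780/T cells were seeded at about 5×10^5 per well and left 24 h. […] Cells were washed three times with ice-cold PBS and resuspended in cold PBS. DOX autofluorescence was measured by flow cytometry and by fluorescence/confocal microscopy. Data are given as mean ± SD.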

A2780/Taxol [6] = experiment: Increase in P-gp expression in human A2780T cells at 10 uM incubated for 48 hrs by western blot analysis; assay type: functional, cell-based
In short: (§4)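 A2780/T cells (about 5×10^5 per well) were allowed 24 h, then treated with compound at 10 µM for 48 h at 37 °C. Cells were lysed in RIPA buffer with 1 mM PMSF. Lysates (20 µg protein) were run on 12% SDS-PAGE and transferred to PVDF. Blots were blocked in 3% BSA and probed overnight at 4 °C with anti-P-gp or GAPDH antibody (1:1000), then with HRP secondary (1:10000) for 1 h. Detection was by ECL with densitometry.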

[7] = Cytotoxicity against human HOSEC cells assessed as reduction in cell viability at 10 uM incubated for 48 hrs by MTT assay; assay type: cell-based; details: hose; in short: as §1
[8] = Cytotoxicity against human KB-VIN cells assessed as reduction in cell viability at 10 uM incubated for 48 hrs by MTT assay; assay type: cell-based; in short: as §1
A2780T [9] = experiment: Inhibition of P-gp mediated multidrug resistance activity in human A2780T cells assessed as increase in intracellular DOX accumulation at 10 uM incubated for 4 hrs in presence of doxorubicin by fluorescence microsocopy; assay type: cell-based; in short: as §3
A2780/Taxol [10] = experiment: Decrease in P-gp expression in human A2780T cells at 10 uM incubated for 48 hrs by western blot analysis; assay type: functional, cell-based; in short: as §4
[11] = Reversal of multidrug resistance activity in P-gp overexpressing human KB-VIN cells assessed as potentiation of VCR-induced cytotoxicity by measuring reversal ratio at 10 uM incubated for 48 hrs in presence of VCR by MTT assay; assay type: functional; in short: as §2
[12] = Reversal of multidrug resistance activity in P-gp overexpressing human A2780T cells assessed as potentiation of PTX-induced cytotoxicity by measuring reversal ratio at 10 uM incubated for 48 hrs in presence of paclitaxel by MTT assay; assay type: functional, A2780/Taxol; in short: as §2
HUVEC = experiment: Cytotoxicity against human HUVEC cells assessed as reduction in cell viability at 10 uM incubated for 48 hrs by MTT assay; assay type: cell-based
In short: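 Cells plated at 3~5 × 10^3 per well and allowed 24 h before exposure to compound or DMSO (negative control) for 48 h. MTT was added for 4 h, formazan dissolved in DMSO and absorbance read at 490 nm. Inhibition was calculated relative to DMSO and blank.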

[13] = Reversal of multidrug resistance activity in human A2780/CDDP cells assessed as potentiation of CDDP-induced cytotoxicity by measuring reversal ratio at 10 uM incubated for 48 hrs in presence of CDDP by MTT assay; assay type: functional; in short: as §2

Structure (SMILES): CCc1cc(=O)c2ccc(OC(C)C)c(COC(=O)Cc3cc(OC)c(OC)c(OC)c3)c2o1
- fold change (FC) (Homo sapiens): 1.2
- Ratio [1]: 1.05
- Activity (A2780/Taxol [2]): Non-Toxic
- Ratio [3]: 3.97
- Activity [4]: Non-Toxic
- inhibition (A2780T [5]): Active
- Activity (A2780/Taxol [6]): inactive
- Activity [7]: Non-Toxic
- Activity [8]: Non-Toxic
- inhibition (A2780T [9]): Active
- inhibition (A2780/Taxol [10]): inactive
- Ratio [11]: 604
- Ratio [12]: 576
- Activity (HUVEC): Non-Toxic

Structure (SMILES): CCOc1ccc2c(=O)cc(CC)oc2c1COC(=O)Cc1cc(OC)c(OC)c(OC)c1
- fold change (FC) (Homo sapiens): 1.2
- Ratio [1]: 1.05
- Activity (A2780/Taxol [2]): Non-Toxic
- Ratio [3]: 4.13
- Activity [4]: Non-Toxic
- inhibition (A2780T [5]): Active
- Activity (A2780/Taxol [6]): inactive
- Ratio [13]: 0.97
- Activity [7]: Non-Toxic
- Activity [8]: Non-Toxic
- inhibition (A2780T [9]): Active
- inhibition (A2780/Taxol [10]): inactive
- Ratio [11]: 628
- Ratio [12]: 677
- Activity (HUVEC): Non-Toxic

Structure (SMILES): CCOc1ccc2c(=O)cc(CC)oc2c1COC(=O)/C=C/c1ccc(OC)cc1
- fold change (FC) (Homo sapiens): 1.2
- Ratio [1]: 1.05
- Activity (A2780/Taxol [2]): Toxic
- Ratio [3]: 128
- Activity [4]: Non-Toxic
- inhibition (A2780T [5]): Active
- Activity (A2780/Taxol [6]): inactive
- Ratio [13]: 0.88
- Activity [7]: Non-Toxic
- Activity [8]: Non-Toxic
- inhibition (A2780T [9]): Active
- inhibition (A2780/Taxol [10]): inactive
- Ratio [11]: 299
- Ratio [12]: >1471
- Activity (HUVEC): Non-Toxic

Structure (SMILES): COc1ccc(CCN(C)CCCC(C#N)(c2ccc(OC)c(OC)c2)C(C)C)cc1OC (configuration not stated)
- fold change (FC) (Homo sapiens): 1.8
- inhibition (A2780T [5]): Active
- inhibition (A2780T [9]): Active

Structure (SMILES): CCOc1ccc2c(=O)cc(CC)oc2c1COC(=O)/C=C/c1ccccc1
- fold change (FC) (Homo sapiens): 1.2
- Ratio [1]: 1.05
- Activity (A2780/Taxol [2]): Non-Toxic
- Ratio [3]: 4.24
- Activity [4]: Non-Toxic
- inhibition (A2780T [5]): Active
- Activity (A2780/Taxol [6]): inactive
- Ratio [13]: 0.92
- Activity [7]: Non-Toxic
- Activity [8]: Non-Toxic
- inhibition (A2780T [9]): Active
- inhibition (A2780/Taxol [10]): inactive
- Ratio [11]: 633
- Ratio [12]: 503
- Activity (HUVEC): Non-Toxic
